This is a sample that favours compounds with a hit; in the whole collection about 1% have one here.
Yeast growth tox: Compounds toxic to wild-type S. cerevisiae growth | growth inhibition, % at 25 µM (by protocol) | 30,000 tested, 0.3% active | A595 turbidity, 16 h;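 active means mutant and wild-type yeast strains alike exhibit over 30% growth inhibition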;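 further: 0% = untreated cell controls and 100% = YPD media blanks without cells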
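Schedule: 16 h growth with compound, 30 °C. System: yeast, wild-type or eIF2Bepsilon-R284H mutant. Doses: one dose, 25 µM compound[…]. Buffer or medium: YPD. Signal: turbidity measured as absorbance at 595 nm. Read-out basis: growth inhibition (%) versus cell controls and blanks.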
eIF2B yeast act: eIF2B (yeast) activity modulation. S. cerevisiae eIF2B-epsilon R284H, GCN4-lacZ luminescence. inhibition, % at 25 µM (by protocol). 27,000 tested, 0.91% active. AID 688;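 active means mutant luminescence inhibited past about 50% while wild type luminescence and mutant growth stay under set limits, limit read from the data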
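material = yeast eIF2B-epsilon R284H mutant carrying GCN4–beta-galactosidase fusion | schedule = 16 h growth with compound at 30 °C, 90 min Beta-Glo step | measured by = luminescence and A595 | compound dosing = one concentration, 25 µM, 0.25% DMSO | read-out basis = % inhibition of reporter signal and growth versus controls | buffer or medium = YPD medium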
* = called active by the depositor; . = no result shown.

SMILES	Yeast growth tox	eIF2B yeast act
Cc1cc(/C=N/n2cnnc2)c(C)n1-c1ccc(OCc2ccc(Cl)cc2Cl)cc1	62*	1
Nc1ccc2c(c1)C(=O)C(=O)c1ccccc1-2	38*	.
COc1ccccc1NC(=O)c1oc2ccccc2c1NC(=O)c1cc(OC)c(OC)c(OC)c1	-44	63*
COc1ccccc1/C=N/n1c(C)nnc1-n1nc(C)cc1C	7	17
CC(C)N1CC(C(=O)O)CC1=O (centres undefined)	20	20
CC(C)NC(=O)C(=O)NC1CCCCCC1	34	22
CCC(C)(C)NC(=O)Cc1ccc(C)cc1	3	17
O=S1(=O)C=C(Sc2nnc(-c3ccccc3)o2)c2ccccc21	76*	82
CC1=NNC(=O)C1C(c1ccccc1)C(C#N)C#N (centres undefined)	-7	6
COc1ccc(-c2cc3nc(C)cc(N)n3n2)cc1	-14	82*
Cc1ccc(S(=O)(=O)c2c(COC(=O)c3ccccc3Cl)c(-c3ccccc3)nn2C)cc1	14	15
COc1cccc(CNC(=O)CSCc2cnn(-c3ccccc3)c2-n2cccc2)c1	-52	12
CCCOc1ccc(N2C(=O)CC(NCc3ccncc3)C2=O)cc1 (centres undefined)	-3	0
Cc1ccccc1-c1cc(-c2ccccc2O)n[nH]1	18	20
COc1ccc2sc(N3C(=O)C4CC=C(C)CC4C3=O)nc2c1 (centres undefined)	.	6
COc1ccc(S(=O)(=O)N2CCCCC2C(=O)O)cc1OC (centres undefined)	-4	50*
CCC(=O)OCCNc1cc(Sc2nc3ccccc3s2)c2nonc2c1[N+](=O)[O-]	52*	.
COCC(C)n1c(C)cc(C(=O)COC(=O)c2nc3nc(C)cc(C)n3n2)c1C (centres undefined)	15	-14
COC(=O)c1nn(-c2ccc3c(c2)OCO3)cc1O	-24	26
Cn1c(CC(=O)Nc2ccccc2)nnc1SCCOc1ccccc1	-12	4
CCN(CCCNC(=O)c1ccc(N2CCCC2=O)cc1)c1cccc(C)c1	-1	-4
C=CCOC(=O)C1=C(C)NC(SC)=C(C#N)C1c1cccs1 (centres undefined)	9	10
CCOc1ccc(C(CC(=O)O)NC(=O)C23CC4CC(CC(C4)C2)C3)cc1 (centres undefined)	-6	26
O=C1c2ccccc2C(=O)C1c1ccncc1	20	67*
CCS(=O)(=O)N1CCCC(C(=O)NCCN(C)Cc2ccccc2)C1 (centres undefined)	11	62*
SMILES	Yeast growth tox	eIF2B yeast act
O=c1c2ccccc2c(C=NCCc2ccccc2)c(O)n1Cc1ccccc1	18	-12
CNC(=O)Cn1nc(-c2ccc(C)c(S(=O)(=O)N(C)C)c2)c2ccccc2c1=O	1	62*
C=CCn1c(=O)/c(=C2/SC(C)=C(C)N2CC)s/c1=C1/C(=O)N(C)C(=S)N1c1ccccc1	0	0
CC(C)OC(=O)CCc1nc2ccccc2[nH]c1=O	2	61*
CCOC(=O)c1ccc(N2C(=O)C=CC2=O)cc1	90*	96
O=C1CCC(c2ccccc2)N1C(=O)c1cccnc1 (centres undefined)	-1	-18
CCC(C)n1c(C)nc2c(c1=O)c1nc3ccccc3nc1n2-c1ccc2c(c1)OCCO2 (centres undefined)	-13	18
CN1CCc2nc(SCC(=O)Nc3ccc(Cl)cc3)c(C#N)cc2C1	-14	62*
COc1ccc(S(=O)(=O)N2CCCCC2C(=O)O)cc1 (centres undefined)	13	12
CCc1nnc(NC(=O)Cc2ccc(OCc3c(C)noc3C)cc2)s1	14	23
Cc1cc(C)c(C(N)=O)c(Nc2cccc3ccccc23)n1	-3	.
CCS(=O)(=O)N1CCCC(C(=O)NCc2cccc(OC)c2)C1 (centres undefined)	1	-2
O=C1CC(O)(C(F)(F)F)Oc2c1ccc1ccccc21 (centres undefined)	2	46
CC(C)NC(=O)CSc1nc2ccccc2c(=O)n1CCCOC(C)C	8	-5
Cc1ccc(SCc2cc(=O)[nH]c(N3CCN(Cc4ccc5c(c4)OCO5)CC3)n2)cc1	-17	60*
C/C(=C1/SC(N2CCCC2)=NC1=O)c1ccc(Br)cc1	5	24
O=C(c1cc2c(=O)oc3ccccc3c2s1)N1CCN(c2ncccn2)CC1	20	20
CSc1nc(-c2ccccc2O)nc(-c2ccccc2O)n1	0	6
CCOC(=O)c1cc2c(=O)n(C)c3ccccc3c2s1	-2	12
N#Cc1cccc(NC(=O)CN2NS(=O)(=O)c3ccccc3C2=O)c1	3	.
CSc1nnc(-c2ccccc2)o1	4	2
COc1ccc(N2C(=O)CC(Sc3nc(C)cc(C)c3C#N)C2=O)cc1 (centres undefined)	.	-17
CC(NC(=O)CSc1nc2ccccc2c(=O)n1CCCO)c1ccccc1 (centres undefined)	8	53*
c1ccc2[nH]c(CSc3nc4ccccc4o3)nc2c1	15	-1
Cc1ccnc2nc(C(=O)NCCc3ccc(F)cc3)nn12	9	2
SMILES	Yeast growth tox	eIF2B yeast act
O=C(CSc1nc(-c2ccco2)cc(C(F)(F)F)n1)Nc1ccccc1C(F)(F)F	-4	52*
Cc1cc(=O)oc2ccc(OCC(=O)N3CCc4ccccc43)cc12	5	50*
c1ccc(SCCc2ccncc2)cc1	9	.
Nn1c(CSc2nc3ccccc3o2)nnc1CSc1nc2ccccc2o1	-20	61*
COC(=O)C(NC(=O)c1ccco1)(Nc1nc(C)cs1)C(F)(F)F (centres undefined)	5	52*
COc1ccc(-c2cc3nc(C)cc(N4CC(C)CC(C)C4)n3n2)cc1 (centres undefined)	1	.
CCOC(=O)c1c(NC(=O)COC)sc2c1CCCC2	2	65*
N#CC1=C(N)N2C(=C(C#N)C1c1ccccc1)Sc1ccccc12 (centres undefined)	7	14
Oc1ccc(Nc2nc3ccccc3nc2Nc2ccc(O)cc2)cc1	-5	.
C=CCc1ccc(OCCCCN2CC(C)OC(C)C2)c(OC)c1 (centres undefined)	34	.
O=C(NCC1(c2ccccc2)CCCC1)C(=O)N1CCOCC1	-7	-6
O=C(Nc1ccccc1N1CCN(C(=O)c2ccccc2)CC1)c1cc2ccccc2o1	-30	50*
COc1ccc(-c2nnn(CC(=O)N(Cc3ccc(F)cc3)C(C(=O)NC3CCCC3)c3ccc(F)cc3)n2)cc1 (centres undefined)	-8	56*
CC(=O)NCC1=C(NC(C)=O)C2CC1C(C)(C)C2C (centres undefined)	-28	.
Clc1ccc(Cl)c(-c2ccc(/C=N/c3ncn[nH]3)o2)c1	3	-26
COc1ccc2cc3c(N)c(C(=O)N4CCCC4)sc3nc2c1	33	54*
O=C(Nc1nc(-c2ccc(S(=O)(=O)N3CCCC3)cc2)cs1)c1cccs1	.	5
CCc1c(C)nc2cc(-c3ccc(OC)c(OC)c3)nn2c1N1CCCC1	12	15
CC(=O)Nc1ccc(NC(=O)Oc2ccccc2)cc1	-11	9
COc1ccc(C2NC(=O)NC(C)=C2C(C)=O)cc1 (centres undefined)	13	52*
Cc1cc2n(c(=O)c1C#N)CCCN2c1cccc(Cl)c1	-3	45
CN(CC(=O)Nc1ccc(Cl)cc1)CC(=O)Nc1cc(Cl)ccc1C#N	10	-26
